Assay results: PMC5050072 (Clinical cancer research : an official journal of the …, 2016)

Key:
glioblastoma explants [1] = assay: Organotypic tumor explants: CellTiter Glo Luminescent Assay; format: cell-based, human; conditions: triple combination RT+temozolomide+RO4929097; n=5
[2] = test system: tumor cells proliferation (Ki-67); assay: Ki-67 immunohistochemistry of matched pre- and post-treatment tumor tissue; format: in vivo, human
Procedure, shortened: (§1)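 Tumor sections taken before and after 7 days of daily test compound were immunostained; the last dose was given 2–3 h before resection. NICD used an anti-NICD antibody. At least 1,000 cells counted per marker, with morphometry by image analysis. Ki-67 values were also grouped by patient survival (n=7). Mean±SEM; unpaired Student's t-tests.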

Hes1 = conditions: cited from earlier work
[3] = Plasma pharmacokinetics of RO4929097; format: in vivo, human; conditions: 10, 15, 20 mg, with temozolomide 75mg/m2
Procedure, shortened: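 Daily test compound at 10, 15 or 20 mg, combined with temozolomide 75 mg/m² and 150 mg/m². Plasma levels measured by HPLC-MS/MS. […] Reported as mean ±SD.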

[4] = test system: Notch gene targets, angiogenesis and mesenchymal genes; assay: RNA-Ampliseq gene expression profiling of matched and recurrent tumors; format: in vivo, human
Procedure, shortened: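 RNA sequencing on FFPE tumor tissue. Samples were matched archival pre-treatment tissue and tissue resected after the initial 7 days of daily test compound. A further set was recurrent tumors resected at repeat surgery from patients kept on the test compound (with temozolomide) until the day of surgery (n=7).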

glioblastoma explants [5] = assay: Organotypic tumor explants: Ki-67 immunofluorescent staining; format: cell-based, human; conditions: RO4929097 1 µM, 10 days in vitro; n=4
Procedure, shortened: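 Fresh tumor tissue from patients resected on study was grown as 3-D organotypic explants. Established explants were treated with the test compound alone. Proliferation was read by Ki-67 immunofluorescent staining and counting of Ki-67+ nuclei before and after treatment (n=4). Mean±SEM; unpaired Student's t-test.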

[6] = format: in vivo, human
[7] = test system: Notch intracellular domain (NICD); assay: NICD immunohistochemistry of tumor cells in matched glioblastoma tissue; format: in vivo, human; conditions: after presurgical 7-day treatment; before 21.9 ± 5.4 %; n=6
Procedure, shortened: as §1

Notch pathway components = format: in vivo, human; conditions: enhancing tissue compared to areas of intact BBB, after 7 days
Procedure, shortened: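 After 7 days of daily test compound (last dose 2–3 h pre-resection), tumor was sampled separately from contrast-enhancing and non-enhancing regions, defined by intraoperative MRI. Notch pathway transcripts were quantified by real-time PCR, normalized to 18S (n=6). Mean±SEM; unpaired Student's t-tests.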

[8] = test system: NICD-expressing vascular structures; assay: NICD/CD31 immunohistochemistry of tumor blood vessels; format: in vivo, human
[9] = test system: tumor blood perfusion and vascular permeability; assay: DCE-perfusion MRI before and after 7 days of RO4929097; format: in vivo, human; conditions: after 7 days of RO4929097
Procedure, shortened: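 Dynamic contrast-enhanced perfusion MRI in glioma patients before and after 7 days of daily test compound given before resection. Read-outs were relative fractional plasma volume (Vp) for blood perfusion and volume transfer coefficient between plasma and extravascular extracellular space (K^trans) for vascular permeability. Values given as mean±SEM; significance by unpaired Student's t-test.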

[10] = Phase I 3+3 dose escalation of RO4929097 with RT and temozolomide: toxicity; format: in vivo, human
GSC-like CD133+ cells = assay: Organotypic tumor explants: FACS analysis of CD133+ cells; format: cell-based, human; conditions: RO4929097 alone; n=5
[11] = second surgery after prolonged course (mean 181 days)
[12] = after RO4929097, survival cut-off 14 months

CC(C)(C(=O)NCC(F)(F)C(F)(F)F)C(=O)N[C@@H]1C(=O)Nc2ccccc2-c2ccccc21 [RO4929097]
decrease in tumor cell viability compared to control untreated explants (glioblastoma explants [1]): ~60%
Ki-67, poor survival group ([2]; after 7 days of RO4929097, baseline 15.0 ± 2.3 %): 20.4 ± 2.2%
Ki-67, favorable survival subgroup ([2]; after 7 days of RO4929097, baseline 37.3 ± 10.7 %): 8.5 ± 3.2%
Ki-67 proliferation marker after treatment ([2]; after 7 days of RO treatment, before 27.7 ± 7.3 %, n=7): 13.6 ± 3.1%
concentration from which target genes (e.g. Hes1) are reduced dose-dependently (Hes1): ≥ 0.1 µM
mean Cmax and AUC24 for the initial dose [3]: increased as the dose was escalated
mesenchymal-associated genes C/EBPB and STAT3 ([4]; after presurgical 7-day RO4929097 treatment phase): downregulated
expression of primary Notch gene targets Hes5, Hey1 and Hey2 ([4]; mostly recurrence group with prolonged therapy, not statistically significant): trend towards downregulation
angiogenesis markers PECAM (CD31), angiopoetins and VEGFA ([4]; recurrent tumors under prolonged RO4929097 therapy): upregulation
proliferation (Ki-67 quantification) in explants (glioblastoma explants [5]): significant decrease in proliferation
tumor drug level, enhancing tissue ([6]; after 7 days of RO4929097, at surgery, disrupted BBB, mean ± SEM): 0.73 ± 0.13 µM
tumor drug level, non-enhancing tissue ([6]; after 7 days of RO4929097, at surgery, intact BBB, mean ± SEM): 0.33 ± 0.04 µM
drug level in non-enhancing tumor tissue, specimen M09 ([6]; repeat surgery, prolonged RO4929097 use, single specimen): ~ 1.3 µM
tumor drug concentration, enhancing areas [6, 11]: 0.77 ± 0.19 µM
tumor drug concentration, non-enhancing areas [6, 11]: 0.71 ± 0.24 µM
average tissue drug level, favorable survival group ([6]; tumor tissue, survival cut-off 14 months): 0.15 ± 0.03 µM
average tissue drug level, poor survival group ([6]; tumor tissue, survival cut-off 14 months, p=0.36 vs favorable): 0.19 ± 0.05 µM
NICD-positive tumor cells after treatment [7]: 5.1 ± 1.3%
Hes1 mRNA levels (Notch pathway components): remained unchanged
mRNA of Notch receptors (Notch 2, 3 and 4) (Notch pathway components): significant upregulation
mRNA of downstream effector Hes5 (Notch pathway components): suppression
mRNA of DLL1, DLL3 and Jag2 ligands (Notch pathway components; n=6): significant downregulation
microvascular density ([8]; Pre vs Post vs PostPP): no significant change
NICD expression on vascular structures, better survival group [8, 12]: 22.5 ± 5.0%
NICD expression on vascular structures, poor survival group [8, 12]: 43.8 ± 9.0%
NICD-expressing vascular structures (Post) ([8]; at 7 days of RO4929097, Pre 67.6 ± 5.2 %, percent of total blood vessels): 30.0 ± 9.0%
NICD-expressing vascular structures (PostPP) ([8]; at recurrence after prolonged treatment, Pre 67.6 ± 5.2 %): 24.2 ± 5.2%
mean K^trans after treatment ([9]; baseline 0.05± 0.01): 0.03 ± 0.01 min⁻¹
mean Vp ratio after drug exposure ([9]; baseline 9.34± 2.4, p<0.05, 8 patients): 3.92± 0.9
QTc prolongation [10]: no significant QTc prolongation
treatment-related deaths [10]: no treatment-related deaths
recommended phase 2 dose (RP2D) ([10]; daily): 20 mg
proportion of CD133+ cells in explants (GSC-like CD133+ cells): significant decrease
